Source: ChEMBL document CHEMBL5653630, “Activation of the p53-MDM4 regulatory axis defines the anti-tumour response to PRMT5 inhibition through its role in regulating cellular splicing” (Sci Rep, 2018)
Each block holds one molecule with its values, some of them ahead of it. Calls of active or inactive are those of the source. The rule behind the calls is not given here.

Legend:
Z-138 [1] = test: In vivo inhibition of PRMT5 in human Z138 cells xenografted in mouse assessed as increase in CDKN1 expression at 100 mg/kg, po BID measured for 7 days; format: functional, organism-based; conditions: time 7.0 day
Z-138 [2] = test: In vivo inhibition of PRMT5 in human Z138 cells xenografted in mouse assessed as increase in p21 expression at 100 mg/kg, po BID measured for 7 days; format: functional, organism-based; conditions: time 7.0 day
JVM-2 = test: Induction of apoptosis in human JVM-2 cells assessed as dead cells incubated for 6 days by annexin-V/FITC propidium iodide staining based flow cytometry analysis; format: functional, cell-based; conditions: dose <= 5000.0 nM, time 6.0 day
Z-138 [3] = test: Induction of apoptosis in human Z138 cells assessed as early apoptotic cells incubated for 6 days by annexin-V/FITC propidium iodide staining based flow cytometry analysis; format: functional, cell-based; conditions: dose 200.0 nM, time 6.0 day
KMS-11 = test: Antiproliferative activity against human KMS-11 cells assessed as cell growth inhibition incubated for 6 days by celltiter-glo assay; format: functional; conditions: KMS-11, 144 h, time 6 day
Outline: (§1)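 Cells seeded in 384-well plates at an optimized density and held 24 h. CellTiter-Glo luminescence read at Day 0 and Day 6. Four-parameter fit. gIC50 = midpoint of the growth window between DMSO and T0. Curves required ≥1.5 population doublings.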

MC-IXC = test: Antiproliferative activity against human MC-IXC cells assessed as cell growth inhibition incubated for 10 days; format: functional; conditions: 240 h, time 10 day
MIA PaCa-2 = test: Antiproliferative activity against human MIA PaCa-2 cells assessed as cell growth inhibition incubated for 10 days; format: functional; conditions: MIA PaCa-2, 240 h, time 10 day
EB-3 = test: Antiproliferative activity against human EB-3 cells assessed as cell growth inhibition incubated for 10 days; format: functional; conditions: EB-3, 240 h, time 10 day
Outline: (§2)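 Outsourced panel run in 384-well plates. Cells were grown in RPMI-1640/10% FBS or a special medium at 37°C, 5% CO2. Compound was added 24 h after seeding as a 10-point, 3.16-fold series in 0.1% DMSO. Medium was refreshed and cells re-dosed at 168 h, with a time-zero plate kept. At 240 h cells were fixed, nuclei stained and imaged. gIC50 is growth midway between untreated and time zero, from a 4-parameter fit.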

[4] = Antiproliferative activity against human CML-T1 cells assessed as cell growth inhibition incubated for 10 days; format: functional; conditions: CML-T1, 240 h, time 10 day
Outline: (§3)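 Cells kept in RPMI-1640 with 10% FBS, 2 mM L-alanyl-L-glutamine and 1 mM Na pyruvate (or a special medium) at 37°C, 5% CO2. Compound added 24 h after seeding, 10 concentrations in 3.16-fold dilution, 0.1% DMSO final. Medium replaced and cells re-dosed at 168 h; 240 h incubation. Nuclei fixed, dye-stained and imaged. gIC50 = growth midway between untreated and time-zero cell counts, from a 4-parameter fit.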

SW1088 = test: Antiproliferative activity against human SW1088 cells assessed as cell growth inhibition incubated for 10 days; format: functional; conditions: SW1088, 240 h, time 10 day
COR-L23 = test: Antiproliferative activity against human COR-L23 cells assessed as cell growth inhibition incubated for 10 days; format: functional; conditions: COR-L23, 240 h, time 10 day; outline: as §2
NCI-H446 = test: Antiproliferative activity against human NCI-H446 cells assessed as cell growth inhibition incubated for 10 days; format: functional; conditions: NCI-H446, 240 h, time 10 day
G-401 = test: Antiproliferative activity against human G-401 cells assessed as cell growth inhibition incubated for 10 days; format: functional; conditions: G-401, 240 h, time 10 day; outline: as §2
Daoy = test: Antiproliferative activity against human Daoy cells assessed as cell growth inhibition incubated for 10 days; format: functional; conditions: 240 h, time 10 day; outline: as §2
MES-SA = test: Antiproliferative activity against human MES-SA cells assessed as cell growth inhibition incubated for 10 days; format: functional; conditions: 240 h, time 10 day
MG-63 = test: Antiproliferative activity against human MG-63 cells assessed as cell growth inhibition incubated for 10 days; format: functional; conditions: MG-63, 240 h, time 10 day
SCC-25 = test: Antiproliferative activity against human SCC-25 cells assessed as cell growth inhibition incubated for 10 days; format: functional; conditions: SCC-25, 240 h, time 10 day
ChaGo-K-1 = test: Antiproliferative activity against human ChaGo-K-1 cells assessed as cell growth inhibition incubated for 10 days; format: functional; conditions: ChaGo-K-1, 240 h, time 10 day; outline: as §2
[5] = Antiproliferative activity against human SW579 cells assessed as cell growth inhibition incubated for 10 days; format: functional; conditions: SW579, 240 h, time 10 day
[6] = Antiproliferative activity against human OCUG-1 cells assessed as cell growth inhibition incubated for 10 days; format: functional; conditions: OCUG-1, 240 h, time 10 day
[7] = Antiproliferative activity against human Ri-1 cells assessed as cell growth inhibition incubated for 6 days by celltiter-glo assay; format: functional; conditions: Ri-1, 144 h, time 6 day; outline: as §1
Hs 766 = test: Antiproliferative activity against human Hs766T cells assessed as cell growth inhibition incubated for 10 days; format: functional; conditions: Hs 766, 240 h, time 10 day
Outline: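 Eurofins panel, 384-well. Cells kept in RPMI-1640 with 10% FBS, 2 mM L-alanyl-L-glutamine and 1 mM Na pyruvate, or in a special medium, at 37°C under 5% CO2. Compound added 24 h after seeding as 10 concentrations in 3.16-fold steps, 0.1% DMSO final. Medium replaced and compound re-dosed at 168 h. After 240 h, cells fixed and nuclei stained for imaging. gIC50 = growth midway between untreated cells and time-zero count.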

U-2940 = test: Antiproliferative activity against human U-2940 cells assessed as reduction in cell viability; format: functional, cell-based
MCF7 = test: Antiproliferative activity against human MCF7 cells assessed as cell growth inhibition incubated for 6 days by celltiter-glo assay; format: functional; conditions: MCF7, 144 h, time 6 day; outline: as §1
SK-MEL-1 = test: Antiproliferative activity against human SK-MEL-1 cells assessed as cell growth inhibition incubated for 10 days; format: functional; conditions: SK-MEL-1, 240 h, time 10 day
SHP77 = test: Antiproliferative activity against human SHP77 cells assessed as cell growth inhibition incubated for 10 days; format: functional; conditions: SHP77, 240 h, time 10 day
NCI-H460 = test: Antiproliferative activity against human NCI-H460 cells assessed as cell growth inhibition incubated for 10 days; format: functional; conditions: NCI-H460, 240 h, time 10 day
CAL-27 = test: Antiproliferative activity against human CAL-27 cells assessed as cell growth inhibition incubated for 10 days; format: functional; conditions: CAL-27, 240 h, time 10 day; outline: as §3
[8] = Antiproliferative activity against human KHOS-240S cells assessed as cell growth inhibition incubated for 10 days; format: functional; conditions: 240 h, time 10 day
Outline: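 Eurofins-panel 10-day assay in 384-well plates. Cells grown in RPMI-1640 with 10% FBS, 2 mM L-alanyl-L-glutamine and 1mM Na pyruvate, or a special medium, at 37°C in 5% CO₂. Compound added 24 h after seeding, 10-point 3.16-fold series in 0.1% DMSO. Medium replaced and compound re-dosed at 168 h. Nuclei fixed and stained after 240 h, then imaged to give a relative cell count. gIC50 is the concentration giving growth midway between untreated and time-zero counts, from a 4-parameter fit.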

SMILES: CC(=O)N1CCC(Nc2cc(C(=O)NC[C@H](O)CN3CCc4ccccc4C3)ncn2)CC1 [PEMRAMETOSTAT]
inhibition (Z-138 [1]): Active | inhibition (Z-138 [2]): Active | Activity (JVM-2): Dose-Dependent Effect | Activity (Z-138 [3]): Dose-Dependent Effect | GI50 (KMS-11): 66 nM

GI50 (MIA PaCa-2): 158 nM | GI50 (SW1088): 40.5 nM | GI50 (NCI-H446): 570 nM | GI50 (MCF7): 215 nM | GI50 (SK-MEL-1): 38.7 nM | GI50 (NCI-H460): 224 nM
SMILES: O=C(NC[C@H](O)CN1CCc2ccccc2C1)c1ccnc(NC2CCC2)c1
GI50 (MC-IXC): 615 nM | GI50 (EB-3): 299 nM | GI50 [4]: 16.1 nM | GI50 (COR-L23): 147 nM | GI50 (G-401): 38.4 nM | GI50 (Daoy): 270 nM | GI50 (MES-SA): 72 nM | GI50 (MG-63): 96 nM | GI50 (SCC-25): 273 nM | GI50 (ChaGo-K-1): 1190 nM | GI50 [5]: 83.3 nM | GI50 [6]: 379 nM | GI50 [7]: 68 nM | GI50 (Hs 766): 1120 nM | Activity (U-2940): Active | GI50 (SHP77): 152 nM | GI50 (CAL-27): 103 nM | GI50 [8]: 124 nM
